Results pooled from the literature.
Each line is one published result; the experiments were not run side by side.
Target: Dual specificity mitogen-activated protein kinase kinase 3 (MAP2K3, Homo sapiens, UniProt P46734)
Sequence (P46734 1-347, as in one of the studies): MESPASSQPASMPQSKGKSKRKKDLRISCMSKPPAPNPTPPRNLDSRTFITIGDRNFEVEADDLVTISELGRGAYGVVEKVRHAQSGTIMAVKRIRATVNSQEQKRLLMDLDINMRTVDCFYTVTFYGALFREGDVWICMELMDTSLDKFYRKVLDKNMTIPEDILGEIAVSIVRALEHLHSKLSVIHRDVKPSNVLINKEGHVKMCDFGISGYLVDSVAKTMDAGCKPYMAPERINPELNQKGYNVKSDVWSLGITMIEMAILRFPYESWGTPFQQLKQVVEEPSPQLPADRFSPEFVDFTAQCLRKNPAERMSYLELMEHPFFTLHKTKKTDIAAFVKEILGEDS

Nc1ncc2c(n1)-c1c([nH]c3ccc(C#CC4CC4)cc13)CCCC2  remaining binding (binding; competition with immobilised ligand; 1 µM): 93%
F[C@@H]1CCN(c2nccc(-c3cnn4ncccc34)n2)C1  remaining binding (binding; 1 µM): 83%
CCCOc1ccc([C@H]2[C@H](C(=O)O)[C@@H](c3ccc4c(c3)OCO4)CN2CC(=O)Nc2c(CC)cccc2CC)cc1  remaining binding (cell-free assay; competition with immobilised ligand; 1 µM): 60%
Cc1cnc(Nc2ccc(C(=O)N3CCC(N4CCCC4)CC3)cc2)nc1-c1cc2ccccc2s1  remaining binding (binding; competition with immobilised ligand; 1 µM): 42%
COc1cnc(Nc2cccc(S(N)(=O)=O)c2)nc1N1CCN(c2ccccc2)C(=O)C1  remaining binding (binding; competition with immobilised ligand; 1 µM): 84%
N[C@H]1CCN(c2nccc(-c3cnn4ncccc34)n2)C1  remaining binding (binding; 1 µM): 67%
c1cncc(-c2cccc(Nc3nccc(NC4CCCCC4)n3)c2)c1  remaining binding (binding; competition with immobilised ligand; 10 µM): 32%
CN(C)c1ncc(F)c(-c2cnn3ncccc23)n1  remaining binding (binding; 1 µM): 78%
C[C@H](NC(=O)c1cnc2n1[C@](C)(Cc1ccc(C#N)cc1)C(=O)N2c1cc(Cl)c(F)c(Cl)c1)C(=O)NC1(c2ccccn2)CC1  remaining binding (cell-free assay; competition with immobilised ligand; 1 µM): 80%
CN(c1nccc(-c2cnn3ncccc23)n1)C1CC1  remaining binding (binding; 1 µM): 93%
CCN1CCN(Cc2ccc(C(=O)Nc3ccc(C)c(Oc4ccc5c(c4)CC(=O)N5)c3)cc2C(F)(F)F)CC1  remaining binding (binding; competition with immobilised ligand; 1 µM): 100%
c1ccc(N2CCN(Cc3nc4ccccc4[nH]3)CC2)nc1  remaining binding (binding; competition with immobilised ligand; 1 µM): 96%
O=C(c1ccc(Nc2ncc(Cl)c(-c3ccc(Cl)s3)n2)cc1)N1CCC(N2CCCC2)CC1  remaining binding (binding; competition with immobilised ligand; 1 µM): 15%
CN(CCCC(F)(F)F)c1nccc(-c2cnn3ncccc23)n1  remaining binding (binding; 1 µM): 99%
O=C(NCc1ncc(C(F)(F)F)cc1Cl)c1ccc2c(c1)C1(CCS(=O)(=O)CC1)[C@@H](C1CC1)N2S(=O)(=O)c1ccc(F)cc1  remaining binding (cell-free assay; competition with immobilised ligand; 1 µM): 73%
O=C(c1ccc(Nc2nccc(-c3cc4ccccc4s3)n2)cc1)N1CCC(N2CCCC2)CC1  remaining binding (binding; competition with immobilised ligand; 1 µM): 42%
Cn1nc(C(F)(F)F)cc1-c1cnc(N2CCc3cc(S(=O)(=O)Nc4c(F)cc(Cl)cc4F)cc(N4CCCC4=O)c32)nc1  remaining binding (cell-free assay; competition with immobilised ligand; 1 µM): 82%
O=C(Nc1c[nH]nc1C(=O)NC1CCNCC1)c1cc(F)cc(F)c1  remaining binding (binding; competition with immobilised ligand; 1 µM): 100%
CO[C@@H](C)c1c(Nc2ccc([C@@H](N(C)C(=O)C3CCS(=O)(=O)CC3)C(F)(F)F)cc2)cnc2cc(Cl)nn12  remaining binding (cell-free assay; competition with immobilised ligand; 1 µM): 90%
c1cnn2ncc(-c3ccnc(N4CCC45COC5)n3)c2c1  remaining binding (binding; 1 µM): 31%
COc1cnc(Nc2cccc(S(N)(=O)=O)c2)nc1N1CCN(c2ccccc2)CC1  remaining binding (binding; competition with immobilised ligand; 1 µM): 79%
CN(C)C(=O)Cn1cc(-c2nc([C@@](C)(c3ccc(-c4cnc(N)nc4)cc3)C3CC3)no2)cn1  remaining binding (cell-free assay; competition with immobilised ligand; 1 µM): 83%
